Results on two molecules are retold here after article PMC8520056 (Asian Journal of Pharmaceutical Sciences, 2021).

Series [1] in a line: Saturated solubility of AG-CDs binary formulations. Format: physicochemical. The conditions noted are these: distilled water. The method, boiled down:
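Binary complexes were made by grinding. γ-CD was dissolved in distilled water, compound added at 1:1 or 1:2 molar ratio, and the mix ground 2 h to a paste. The paste was dried at 50 °C under vacuum, pulverised and passed through an 80-mesh sieve.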

A short description of the next series: Dissolution study. The conditions noted are these: different pH media, 150 mg AG in 1000 ml, 75 rpm, 37 °C, up to 60 min. Format: physicochemical. The method, boiled down:
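USP-type paddle method (Ch.P 2015 Apparatus II) at 75 rpm and 37 ± 0.5 °C. Medium was 1000 ml of distilled water, 0.1 mol/l HCl, pH 6.8 phosphate buffer or 1% SDS. Pure compound or formulations were added at 150 mg compound-equivalent. Aliquots were drawn at 5, 10, 15, 20, 30, 45 and 60 min and replaced with fresh medium. Samples were filtered through 0.45 µm and assayed by HPLC.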

The nature of series [2]: Transwell transport study in MDCK-MDR1 monolayer. Type of series: in vitro ADME, canine. The conditions noted are these: dog. The method, boiled down: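 MDCK-MDR1 cells were seeded at 5 × 10^5 cells/well on 0.4 µm polycarbonate inserts and cultured 7 d; medium was changed every other day, then daily after day 4. Only monolayers with TEER above 140 ohms were used. Monolayers were equilibrated 30 min in HBSS at 37 °C. […] Receiver samples were taken at 15–120 min for HPLC. Papp = (ΔR/Δt)/(S·C0), with S 4.71 cm2; the efflux ratio was calculated from Papp.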

The nature of series [3]: In vivo pharmacokinetic study after oral administration. The arrangement: species or system Sprague-Dawley rats. The conditions noted are these: male, Sprague-Dawley, rat, plasma, 40 mg/kg.
Series [4] is described as follows: Physiologically based absorption modeling. Also noted: species or system rat.
For series [5] the following is noted: cited from earlier work.
The test system of a further series is MDCK-MDR1 cells. The series can be described thus: Cellular uptake of AG with P-gp inhibitors. The conditions noted are these: 100 µM AG, 200 µM γ-CD, 1% P-gp inhibitor, 37 °C, 90 min. Type of series: cell-based, canine. The method, boiled down: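 MDCK-MDR1 cells were grown in DMEM with 10% heat-inactivated FBS and 1% penicillin/streptomycin at 37 °C, 5% CO2. Cells were seeded at 5 × 10^5 cells/well and left to adhere overnight. At 80% confluence they were exposed for 90 min at 37 °C to 100 µM test compound, with or without 200 µM γ-CD plus 1% Tween 80, TPGS, P407 or Cremophor EL. Cells were washed three times in ice-cold PBS, lysed in 1% Triton X-100, and intracellular compound was measured by HPLC. […] Triplicates, mean ± SD.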

[6] abbreviates: three-compartment model fitted to 5 mg/kg i.v. data of ref 35.

In brackets after ≈: the same amount, converted by molar mass.

As for `C=C1CC[C@@H]2[C@](C)(CO)[C@H](O)CC[C@@]2(C)[C@@H]1C/C=C1/C(=O)OC[C@H]1O` [AG, Andrographolide], the concentration in solution in series [1] (solubility) was 74.6 µg/mL (≈ 213 µM). Further, the “AG released (dissolution)” value in “Dissolution study” is 17%. Moreover, in series [2], the Papp A→B at 120 min, 20 µM turned out to be 0.47 ± 0.04 ×10⁻⁶ cm/s; the Papp B→A at 120 min, 20 µM is 4.9 ± 0.05 ×10⁻⁶ cm/s; the efflux ratio at 120 min, 20 µM is 10.4. For the same molecule, in series [3], the AUC(0-inf) was determined as 426 ± 76.8 ng·h/mL, the AUC(0-t) was 351 ± 56.5 ng·h/mL, the Cmax was found to be 57.8 ± 14.8 ng/mL and the Tmax worked out at 1.33 ± 0.52 h. In series [3], the half-life was 9.72 ± 1.38 h and the k el is 2e-05 s⁻¹. Moreover, the “Dissolution rate (constant)” value in series [4] (fitted to dissolution test result, pH 6.8 PBS) stood at 148 µL/min/mg. In series [4] (setting [6]), the “Central (compartment volume)” value was 1460 mL, the K10 worked out at 0.7518 h⁻¹, the K12 amounted to 1.29 h⁻¹ and the K13 turned out to be 4.5125 h⁻¹. In series [4] (setting [6]), the K21 turned out to be 0.27 h⁻¹, the K31 was 7.0938 h⁻¹, the “Periperal_2 (compartment volume)” value worked out at 1000 mL and the “Peripheral_1 (compartment volume)” value was 6000 mL. Also, the “Unbound fraction (plasma)” value in series [5] is reported as 0.35.

For the molecule “D-α-Tocopherol polyethylene glycol succinate [TPGS]”, the “Cellular uptake of AG” value in the series with MDCK-MDR1 cells was determined as 1.04 nmol/mg protein.

By solubility is commonly meant the dissolved amount per volume that the medium holds. Low readings indicate little dissolved substance, high ones much dissolved substance. The Papp A→B is how fast a substance crosses the layer from the apical side. For orientation: Papp B→A means the apparent permeability from the basolateral to the apical side of a cell layer. Broadly, the efflux ratio is the permeability from basolateral to apical divided by that in the opposite direction, in the common usage. The term AUC(0-inf) denotes total exposure, with the tail of the curve extrapolated. The term AUC(0-t) denotes the area under the concentration-time curve up to a stated or last time point. A lower AUC(0-t) goes with low exposure. By Cmax is commonly meant the highest concentration seen after dosing. As a reminder, the Tmax is the time from dosing to the highest level. For orientation: half-life means the time in which the quantity being followed falls by half. Low readings indicate fast loss, high ones slow loss.
